High-throughput results from PubChem.
Rows were chosen to be rich in hits. Some 1.3% of all compounds tested hit in one or more screens of this group.
PfG6PD inh: PfG6PD (Plasmodium falciparum) enzyme inhibition; inhibition, % at 20 µM; 0.78% of 350,000 active; PfGluPho enzyme, NADPH resazurin-diaphorase fluorescence;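 active = inhibition reaching at least a set limit at 20 µM in the primary screen, cut at about 59% in these data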;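 note: 0% = DMSO wells with substrate and 100% = DMSO wells lacking glucose-6-phosphate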
G6PDH counter-1: L. mesenteroides G6PDH inhibition counter-screen. inhibition, % at 5 µM. Purified L. mesenteroides G6PDH, diaphorase/resazurin coupled fluorescence, 45 min. AID 1020. 0.12% of 200,000 active; in the data active = inhibition above about 50%
Diaph act CS: activates diaphorase or chemically reduces, flagging diaphorase assay artifacts | 0.005% of 190,000 active | Diaphorase/resazurin coupled assay, resorufin fluorescence, 16 min; active compounds read high; 1 = vehicle wells, 0 = NADH-free wells | activation factor at 20 µM;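 active = diaphorase activity raised at least twofold by the compound at 20 µM; inactive = activation factor below 2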
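Material: purified diaphorase enzyme from Clostridium kluyveri; Also added: 0.114 mM NADH and 0.1 mM resazurin, final amounts; Doses: single compound dose of 20 µM, 1% DMSO final; Times: 16 min enzyme reaction, ambient temperature; Detection: resorufin fluorescence, excitation 544 nm, emission 590 nm; Measure: increased resorufin signal from activators or reducing compounds.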
Diaph inh CS: counter-screen for diaphorase-based assays: diaphorase inhibitors and chemical oxidizers | inhibition, % at 20 µM | 0.69% of 190,000 active | AID 1217 | diaphorase resazurin-to-resorufin fluorescence, NADH, 16 min; bacterial (C. kluyveri) enzyme, not human;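 active = primary screen inhibition at 20 µM above a set limit, cut at about 50% in these data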;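 note: plate controls were DMSO with full reaction for no effect and wells lacking NADH for full effect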
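Test system: bacterial diaphorase enzyme (C. kluyveri); Quantity: 0.14 U/mL diaphorase, enzyme working solution; Times: reaction incubation of 16 min at room temperature; Measured by: fluorescence of resorufin formed from resazurin, Ex 544/Em 590 nm; Benchmarks: positive control minus NADH, DMSO neutral control.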
HKDC1 inh: inhibitors of human hexokinase HKDC1; 0.16% of 340,000 active; Q2TB90; AID 493160; recombinant HKDC1, G6PDH/diaphorase resazurin coupled fluorescence; inhibition, % at 20 µM;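 active = inhibition above about 35% when tested at 20 µM, limit read from the data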;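 note: plate controls were DMSO wells with enzyme for no effect and DMSO wells lacking enzyme for full effect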
Target sequence (Q2TB90 whole entry, looked up): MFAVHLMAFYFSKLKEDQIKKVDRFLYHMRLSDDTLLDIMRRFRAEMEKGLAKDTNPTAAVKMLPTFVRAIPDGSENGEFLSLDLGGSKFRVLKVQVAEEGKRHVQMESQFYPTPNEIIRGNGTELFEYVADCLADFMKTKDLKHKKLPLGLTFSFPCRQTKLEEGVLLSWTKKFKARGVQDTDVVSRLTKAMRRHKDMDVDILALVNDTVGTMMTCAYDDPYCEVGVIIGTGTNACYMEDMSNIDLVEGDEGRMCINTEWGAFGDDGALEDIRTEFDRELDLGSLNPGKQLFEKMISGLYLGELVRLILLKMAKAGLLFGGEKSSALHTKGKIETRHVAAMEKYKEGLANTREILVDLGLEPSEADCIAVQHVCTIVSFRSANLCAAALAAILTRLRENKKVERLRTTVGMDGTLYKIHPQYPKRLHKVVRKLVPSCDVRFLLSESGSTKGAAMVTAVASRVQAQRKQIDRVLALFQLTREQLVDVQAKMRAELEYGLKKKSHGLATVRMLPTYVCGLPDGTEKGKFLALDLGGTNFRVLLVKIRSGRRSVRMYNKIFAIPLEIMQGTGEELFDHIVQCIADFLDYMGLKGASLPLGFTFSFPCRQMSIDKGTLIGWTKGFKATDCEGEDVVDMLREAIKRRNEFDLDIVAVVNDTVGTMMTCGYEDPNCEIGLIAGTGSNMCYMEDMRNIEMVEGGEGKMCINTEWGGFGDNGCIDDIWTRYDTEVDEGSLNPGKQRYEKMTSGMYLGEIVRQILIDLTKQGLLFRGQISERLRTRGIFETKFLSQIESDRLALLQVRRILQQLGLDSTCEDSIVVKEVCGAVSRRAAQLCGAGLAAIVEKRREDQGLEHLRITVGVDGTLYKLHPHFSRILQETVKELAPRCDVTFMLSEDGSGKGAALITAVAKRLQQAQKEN
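Incubation: 90 min at room temperature in dark / Material: recombinant HKDC1 (HK5) hexokinase enzyme, produced in-house / Quantity: enzyme 5 µg/mL final / Compound: one dose of 20 µM, 1% DMSO / Reagent: glucose and ATP substrates / Buffer or medium: Tris pH 8.0 buffer with MgCl2, Tween-20, BSA, BME / Technique: resorufin fluorescence at 613 nm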
Tb hexokinase: T. brucei hexokinase 1 inhibition. recombinant TbHK1, G6PDH-coupled NADH A340. inhibition, % at 10 µM. 0.11% of 220,000 active;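 active = inhibition of 50% or more in the single-dose primary screen; inactive = inhibition below 50%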
G6PDH counter-2: counter-screen for TbHK1 inhibitors: Leuconostoc G6PDH inhibition | purified G6PDH, NADH absorbance, 1 h | 7% of 210 active | shares compounds with Tb hexokinase | AID 2516 | inhibition, % at 10 µM;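 active = at least 50% inhibition in the glucose-6-phosphate dehydrogenase coupled counterscreen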
TbHK1 rescreen: T. brucei hexokinase 1 inhibition, rescreen. AID 2560. inhibition, % at 10 µM. 10% of 210 active. recombinant TbHK1, G6PDH-coupled NADH A340 absorbance. shares compounds with Tb hexokinase;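 active = inhibition of at least 50% in both of the two screening runs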;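 note: 0% and 100% set by the maximum and minimum signal control wells on each plate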
HKDC1 act conf: HKDC1 (human) activation, single-dose confirmed. shares compounds with HKDC1 inh. recombinant HKDC1, G6PDH/diaphorase resazurin fluorescence; active compounds read low. inhibition, % at 20 µM. 14% of 740 active;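 active = inhibition at or below a set negative limit, negative inhibition meaning the enzyme was activated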
* = called active by the depositor.

Screening Cc1nc2ccccc2c(=O)n1-c1ccc(Cl)cc1[N+](=O)[O-] returned PfG6PD inh -42.3, G6PDH counter-1 8.3, Diaph act CS 0.2, Diaph inh CS 76.7*, HKDC1 inh -22.8 and Tb hexokinase -3.5.
O=C1NC(=O)C(=Cc2ccc(SC3CCCCC3)o2)C(=O)N1 was read as PfG6PD inh 41.6, G6PDH counter-1 -3.2, Diaph act CS 0.6, Diaph inh CS 36.1, HKDC1 inh 7.5 and Tb hexokinase 3.5.
CCOC(=O)N(c1ccccc1)P1(=S)OCC(C)O1 (centres undefined) was read as PfG6PD inh -1.9, G6PDH counter-1 3.8, Diaph act CS 0.9, Diaph inh CS 10.3, HKDC1 inh 7.0, Tb hexokinase 52.8*, G6PDH counter-2 -12.2 and TbHK1 rescreen 12.3.
CN(C)CP(=O)(O)CN(C)C=O was read as PfG6PD inh -14.7, G6PDH counter-1 1.7, Diaph act CS 1, Diaph inh CS -2.6, HKDC1 inh -9.7, Tb hexokinase 50.6*, G6PDH counter-2 -6.2 and TbHK1 rescreen 3.1.
Screening CCCCn1c(=O)c(C(=O)Nc2ccsc2C(=O)OC)c(O)c2ccccc21 returned PfG6PD inh -22.4, G6PDH counter-1 -20.3, Diaph act CS 0.9, Diaph inh CS 5.2, HKDC1 inh -0.3 and Tb hexokinase -18.6.
CCOC(=O)N(c1ccccc1)P1(=S)OCCO1 was read as PfG6PD inh 31.4, G6PDH counter-1 -5.3, Diaph act CS 0.9, Diaph inh CS 12.4, HKDC1 inh -4.2 and Tb hexokinase 14.1.
Screening C=CCn1c(O)c(C(CC)=NCCN2CCN(C(=S)NC)CC2)c(=O)[nH]c1=O returned PfG6PD inh -9.8, HKDC1 inh -5.4 and Tb hexokinase -9.7.
For c1ccc(Nc2ccc3ccccc3c2)cc1 the results were PfG6PD inh 37.8 and HKDC1 inh 12.0.
For Cc1ccc(C2(O)CC(C)N(C)CC2C)cc1 (centres undefined) the results were PfG6PD inh -3.0, G6PDH counter-1 7.1, Diaph act CS 0.9, Diaph inh CS 14.4, HKDC1 inh -6.9, Tb hexokinase 53.1*, G6PDH counter-2 -3.0 and TbHK1 rescreen 0.4.
Screening CCC1(CC)COP(=O)(OCC(Cl)CCl)OC1 (centres undefined) returned PfG6PD inh 2.0 and HKDC1 inh -10.7.
Screening CSc1nc(N)c(N=Nc2ccc([As](=O)(O)O)cc2)c(=O)[nH]1 returned PfG6PD inh 50.0, HKDC1 inh 24.6 and Tb hexokinase -41.9.
Screening Cc1c(/C=C2/CC3C4CC=C5CC(O)CCC5(C)C4CCC3(C)C2=O)cnn1C (centres undefined) returned Tb hexokinase 46.6.
For Cc1cc2c(C(C)C)c(O)c(O)c(C=O)c2c(O)c1-c1c(C)cc2c(C(C)C)c(O)c(O)c(C=O)c2c1O the results were G6PDH counter-1 27.7, Diaph act CS 0.4, Diaph inh CS 64.3* and Tb hexokinase 26.0.
CCN(CC)c1ccc(CNCCc2ccc(F)cc2)cc1 was read as PfG6PD inh -4.0, G6PDH counter-1 -6.6, Diaph act CS 0.9, Diaph inh CS 8.0, HKDC1 inh -2.0 and Tb hexokinase 7.5.
Screening COC(=O)[C@@H]1[C@@H](C(=O)OC)C2(c3ccccc3-c3ccccc32)N(c2ccc(Cl)cc2)N1C#N returned PfG6PD inh 15.1, G6PDH counter-1 2.0, Diaph act CS 0.8, Diaph inh CS 17.3, HKDC1 inh 62.2*, Tb hexokinase -16.5 and HKDC1 act conf 43.1.
COc1cc2c(cc1O)C[C@H]1c3c(cc(O)c(OC)c3-2)CCN1C was read as PfG6PD inh -3.1 and HKDC1 inh 8.9.
`Cc1cccc(N2C(=O)NC(=O)/C(=C\c3cc(C)n(-c4sc5c(c4C#N)CCCC5)c3C)C2=O)c1C` gave PfG6PD inh 12.2, G6PDH counter-1 2.1, Diaph act CS 0.7, Diaph inh CS 27.5, HKDC1 inh 72.4*, Tb hexokinase -4.1 and HKDC1 act conf 54.9.
Screening Cc1ccc(N2C(=O)NC(=O)/C(=C/c3ccoc3)C2=O)cc1 returned PfG6PD inh 21.9, HKDC1 inh 39.2*, Tb hexokinase 13.5 and HKDC1 act conf -3.1.
For CC[C@]12CC[C@H](O)CC1=CCC1C2CC[C@]2(C)C(=O)CCC12 (some centres undefined) the results were PfG6PD inh -15.0 and HKDC1 inh 6.6.
Screening COc1cc(/C=C/c2nc3ccccc3c(=O)n2-c2cccc(O)c2)ccc1O returned PfG6PD inh 24.7, HKDC1 inh 0.6 and Tb hexokinase -26.8.
For Cc1cccc(N2C(=O)NC(=O)/C(=C\c3ccc4c(c3)CCCN4Cc3ccccc3)C2=O)c1 the results were PfG6PD inh 12.2, G6PDH counter-1 -4.1, Diaph act CS 0.9, Diaph inh CS 13.2, HKDC1 inh 44.9*, Tb hexokinase 9.7 and HKDC1 act conf 45.2.
For Nc1cnn(-c2ccccc2)c(=O)c1Cl the results were PfG6PD inh 6.6, HKDC1 inh 44.7* and HKDC1 act conf -21.9.
O=C1NC(=O)C(Nc2ccccc2)C(=O)N1 was read as PfG6PD inh 12.5 and HKDC1 inh -7.1.
For N#Cc1ccccc1OCC(=O)N1CCN(CC(=O)Nc2ccc(F)cc2)CC1 the results were PfG6PD inh -12.2 and HKDC1 inh -2.8.
`CCOC(=O)c1c(-n2c(C)cc(C=C3C(=O)NC(=O)NC3=O)c2C)sc2c1CCCC2` gave PfG6PD inh -4.4, G6PDH counter-1 5.4, Diaph act CS 0.9, Diaph inh CS 9.5, HKDC1 inh 41.4*, Tb hexokinase 6.9 and HKDC1 act conf 30.1.
`COc1ccc(OC)c(-n2c(O)c(C=NCc3ccc4c(c3)OCO4)c(=O)[nH]c2=O)c1` gave PfG6PD inh -10.0, G6PDH counter-1 8.4, Diaph act CS 1, Diaph inh CS 3.0, HKDC1 inh -0.4, Tb hexokinase 55.1*, G6PDH counter-2 -1.5 and TbHK1 rescreen 4.5.
